In ChEMBL document CHEMBL4651341, “The discovery of a novel series of compounds with single-dose efficacy against juvenile and adult Schistosoma species” (PLoS Negl Trop Dis, 2021):
Values after ≈ are worked out from the molar mass of the structure shown.

Tests used:
Schistosoma mansoni [1] = test: Percentage of worms remaining following treatment of female CD1 mice infected with S. mansoni worms (21 day old - juvenile or 42 day old - adult) with compound by oral gavage. Worms were recovered by portal perfusion with citrate saline 8-14 days post treatment and counted. Percentages are from a mean of 5 or 6 animals.; assay type: functional, Mus musculus; design: concentration or dose not given beside the values
Outline: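 Female CD1 mice were infected subcutaneously with 150 cercariae and treated at day 21 (juvenile) or day 42 (adult). Single oral gavage, or two doses 12 h apart, given in 7% Tween-80/3% ethanol/water (sonicated) or in 1:19 DMSO:corn oil. Controls received vehicle only. Worm recoveries are group means, n = 5–6.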

[2] = Mean AUC inf in Swiss albino male mice at 1 mg/kg per compound (administered iv in a mixture of 5 compounds to 3 mice) assessed by LCMS/MS.; assay type: ADME, organism-based; conditions: male, Swiss albino, mouse, in vivo
Outline: (§1)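 Male Swiss albino mice (~30 g), 3 per experiment, mostly dosed as mixtures of 5 compounds iv via the lateral tail vein. Vehicle: 10% DMSO/90% 50 mM Na2HPO4 with 0.5% Tween-80. Blood sampled at 5, 15, 30 min and 1, 2, 4, 8, 24 h. Plasma stored at −20 °C and quantified by LC-MS after acetonitrile precipitation.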

[3] = Concentration of drug in plasma at 4h following oral drug adminstration at given dose. Determined by LCMS/MS; assay type: ADME, organism-based; conditions: CD1, mouse
Outline: (§2)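 Plasma sampled from the mice of the efficacy experiments, each animal sampled once: one animal per group at 1, 4 and 8 h, two per group at 24 h. Plasma prepared by acetonitrile protein precipitation and analysed by LC-MS against a 10-point calibration line spiked in blank matrix, with QCs at three or more levels.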

[4] = Concentration required to kill 50% HepG2 cells as detected by MTT staining; assay type: toxicity, cell-based; conditions: homo sapiens, read-out: TC50 (the source's name)
[5] = Concentration of drug in plasma at 24h following oral drug adminstration at given dose. Determined by LCMS/MS; assay type: ADME, organism-based; conditions: CD1, mouse; outline: as §2
[6] = Mean observed clearance in Swiss albino male mice at 1 mg/kg per compound (administered iv in a mixture of 5 compounds to 3 mice) assessed by LCMS/MS.; assay type: ADME, organism-based; conditions: male, Swiss albino, mouse, in vivo, read-out: Clearance (converted); outline: as §1
Schistosoma mansoni [7] = test: Concentration required to kill 50% of 21 day old worms 5 days after drug treatment.; assay type: functional, organism-based; conditions: Puerto Rican, 120 h
Outline: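 Juvenile S. mansoni (Puerto Rican strain) were perfused from CD1 mice 3 weeks post-infection and washed. They were cultured 6–8 per well in 200 µL DMEM with 2 mM glutamine, penicillin/streptomycin and 10% FCS at 37 °C, 5% CO2. Viability of individual worms was scored on day 5 after dosing (120 h).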

[8] = Mean plasma concentration at 24h in Swiss albino male mice at […] per compound (administered orally in a mixture of 5 compounds to 3 mice) assessed by LCMS/MS.; assay type: ADME, organism-based; conditions: mouse, po
Schistosoma mansoni [9] = test: Concentration required to kill 50% of 42 day old worms 5 days after drug treatment.; assay type: functional, organism-based; conditions: Puerto Rican, 120 h
Outline: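 Adult S. mansoni were perfused from CD1 mice 6 weeks post-infection and washed. They were cultured 3 pairs per well in 1 mL DMEM with 2 mM glutamine, penicillin/streptomycin and 10% FCS […] at 37 °C, 5% CO2. Viability of individual worms was scored on day 5 (120 h).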

[10] = Mean oral bioavailability in Swiss albino male mice at […] per compound (administered in a mixture of 5 compounds to 3 mice) assessed by LCMS/MS.; further: dose 2.5 mg/kg; assay type: ADME, organism-based; conditions: mouse, in vivo
[11] = Mean plasma concentration at 4h in Swiss albino male mice at […] per compound (administered orally in a mixture of 5 compounds to 3 mice) assessed by LCMS/MS.; assay type: ADME, organism-based; conditions: mouse, po
[12] = Mean time to peak plasma concentration in Swiss albino male mice at […] per compound (administered orally in a mixture of 5 compounds to 3 mice) assessed by LCMS/MS.; assay type: ADME, organism-based; conditions: mouse, po
[13] = Percentage of parent compound remaining after incubation for 90 minutes with cyropreserved mouse hepatocytes at a concentration of 1uM compound and […], determined by LCMS; assay type: ADME, tissue-based, Hepatocyte; conditions: cryopreserved mouse hepatocytes, read-out: Stability
Outline: (§3)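 Compound was incubated at 1 µM final (2 µM working solution mixed 1:1 with hepatocyte suspension) in supplemented KHB pH 7.4. Conditions: 37 °C, 5% CO2, gentle mixing, duplicates. Reaction quenched with ice-cold acetonitrile containing standard; analysed by LC-MS/MS. % remaining = AUC at t / AUC at T0.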

[14] = Solubility at 25 degC of compound (diluted from DMSO) in PBS at pH 7.4 determined after 24h (1h sonication, 22h shaking, 1h sonication) by LCMS/MS; assay type: physicochemical
[15] = Mean volume of distribution at steady state in Swiss albino male mice at 1 mg/kg per compound (administered iv in a mixture of 5 compounds to 3 mice) assessed by LCMS/MS.; assay type: ADME, organism-based; conditions: mouse, in vivo, read-out: Volume
Outline: (§4)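 Male Swiss albino mice (~30 g), 3 per experiment, mostly dosed as mixtures of 5 compounds iv via the lateral tail vein. Vehicle: 10% DMSO/90% 50 mM Na2HPO4 with 0.5% Tween-80. Plasma stored at −20 °C and quantified by LC-MS after acetonitrile precipitation.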

[16] = Percentage of parent compound remaining after incubation for 30 minutes with cyropreserved mouse hepatocytes at a concentration of 1uM compound and […], determined by LCMS; assay type: ADME, tissue-based, Hepatocyte; conditions: cryopreserved mouse hepatocytes, read-out: Stability; outline: as §3
[17] = Partition coefficient of compound between n-octanol and PBS (pH7.4); assay type: physicochemical; conditions: octanol/water, pH 7.4
Outline: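 Shake-flask method using octanol and PBS pH 7.4, each pre-saturated with the other. Compound was shaken 2 h at 850 rpm, 25 °C, then the phases were separated by centrifugation and both layers diluted and analysed by LC-MS/MS. LogD = log(octanol AUC × relative dilution / buffer AUC).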

[18] = Mean half-life in Swiss albino male mice at 1 mg/kg per compound (administered iv in a mixture of 5 compounds to 3 mice) assessed by LCMS/MS.; assay type: ADME, organism-based; conditions: mouse, in vivo; outline: as §4
[19] = Plasma protein binding determined at 10uM by LC-MS/MS.; conditions: mouse
[20] = Plasma protein binding determined at 10uM by LC-MS/MS.; assay type: ADME, cell-free
Outline: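 Equilibrium dialysis of plasma spiked at 10 µM (0.1% DMSO) against PBS pH 7.4, 6 h at 37 °C, duplicates. Both chambers analysed by LC-MS/MS after acetonitrile precipitation. % free = buffer/plasma area ratio; recovery also calculated.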

[21] = Percentage of parent compound remaining after incubation for 30 minutes with cyropreserved human hepatocytes at a concentration of 1uM compound and 1 million cells/uL, determined by LCMS/MS; assay type: ADME, tissue-based, Hepatocyte; conditions: cryopreserved human hepatocytes, read-out: Stability; outline: as §3
[22] = Plasma protein binding determined at 1uM by LC-MS/MS.; assay type: ADME, cell-free
[23] = Concentration required to kill 50% MRC-5 cells as detected by Alamar blue staining; assay type: toxicity, cell-based, MRC5; conditions: homo sapiens, read-out: TC50 (the source's name)
Schistosoma haematobium = test: Concentration required to kill 50% of 84 day old worms 5 days after drug treatment.; assay type: functional, organism-based; conditions: Egyptian, 120 h
[24] = male, Swiss albino, read-out: Bioavailability

SMILES | AUC(0-inf) [2] | CC50 [4] | clearance [6] | EC50 (Schistosoma mansoni [7]) | concentration at 24 h [8] | EC50 (Schistosoma mansoni [9]) | bioavailability [10, 24] | concentration at 4 h [11] | Tmax [12] | solubility kinetic at 24 h [14] | Vd [15] | remaining at 0.5 h, 1 µM [16] | Lipophilicity [17] | half-life [18] | Binding [19] | Binding ([20]; mouse) | remaining at 0.5 h, 1 µM [21] | other results
CCc1nc2cnc(-c3ccc(F)c(C(F)(F)F)c3)cn2c1-c1ccc2[nH]ncc2c1F | 2080 ng·h/mL | 13100 nM | 4.02 mL/min/kg | 87 nM | 21.4 ng/mL | 45 nM | 82.7% | 676 ng/mL | 120 min | 1.83 µM (≈ 0.811 µg/mL) | 1.37 L/kg |  |  |  |  |  |  | Efficacy (Schistosoma mansoni [1]): 89.6%; concentration at 4 h [3]: 705 ng/mL; concentration at 24 h [5]: 50.5 ng/mL; remaining at 1.5 h, 1 µM [13]: 85%
COc1ccc(-c2c(C(C)C)nc3cnc(-c4ccnc(N(C)C)c4)cn23)cc1O | 48.3 ng·h/mL |  | 173 mL/min/kg | < 939 nM | 0.1 ng/mL |  | 6.57% | 1.11 ng/mL | 15 min | 0.467 µM (≈ 0.188 µg/mL) | 2.98 L/kg | 31.9% | 4.33 = | 19.9 min | 98.4537% |  |  | 
Fc1ccc(-c2cn3c(-c4ccc5[nH]ncc5c4F)c(C(F)(F)F)nc3cn2)cc1C(F)(F)C(F)(F)F |  | 11700 nM |  |  |  |  |  | 359 ng/mL | 120 min |  |  |  | 5.6 = |  |  | 100% |  | Efficacy (Schistosoma mansoni [1]): 1.84%; concentration at 4 h [3]: 556 ng/mL; bioavailability [10]: 170%
CC(C)c1nc2cnc(-c3cccc(C(F)(F)F)c3)cn2c1-c1ccc2[nH]ncc2c1F | 929 ng·h/mL | 15100 nM | 9.15 mL/min/kg | 51.7 nM | 18 ng/mL | 30.7 nM | 63.2% | 194 ng/mL | 30 min | 1.52 µM (≈ 0.668 µg/mL) | 3.44 L/kg | 93.9% | 4.56 = | 362 min |  | 99.975% | 83.1% | Binding ([20]; human): 99.997%
CC(C)c1nn2cnc(-c3cccc(C(F)(F)F)c3)cc2c1-c1c(F)cc(O)cc1F | 195 ng·h/mL | 8400 nM | 42.8 mL/min/kg | < 12.2 nM | 0.1 ng/mL | 21.9 nM | 14.5% | 12.5 ng/mL | 15 min | 91.9 µM (≈ 39.8 µg/mL) | 3.67 L/kg | 95.9% | 5.11 = | 95.4 min |  | 100% | 68.4% | Binding ([20]; human): 100%
COc1ccc(-c2c(C(C)C)nc3cnc(-c4ccc(F)c(C(F)(F)F)c4)cn23)cc1O | 143 ng·h/mL |  | 58.8 mL/min/kg | 177 nM | 0.1 ng/mL | < 48.8 nM | 8.28% | 5.08 ng/mL | 15 min | 2.5 µM (≈ 1.11 µg/mL) | 3.75 L/kg | 54.5% | 5.7 = | 96 min | 99.9485% |  |  | 
Oc1ccc(-c2cnc3cnc(-c4cccc(C(F)(F)F)c4)cn23)c(F)c1 | 49.9 ng·h/mL |  | 168 mL/min/kg | 2120 nM | 0.1 ng/mL | 2320 nM |  | 0.1 ng/mL | 15 min | 2 µM (≈ 0.747 µg/mL) | 1.33 L/kg | 32.9% | 4.95 = | 10.3 min |  |  | 31% | Binding ([22]; human): 99.88%; Binding ([22]; mouse): 99.76%; CC50 [23]: > 38300 nM
COc1ccc(-c2c(C)nc3ccc(-c4cccc(C(F)(F)F)c4)cn23)cc1O | 53.1 ng·h/mL |  | 158 mL/min/kg | < 684 nM | 0.1 ng/mL |  | 1.48% | 0.1 ng/mL | 15 min | 1.95 µM (≈ 0.777 µg/mL) | 3.65 L/kg | 43% | 4.92 = |  | 99.8676% |  |  | 
CCc1nc2cnc(-c3cccc(C(F)(F)F)c3)cn2c1-c1ccc(O)cc1F | 144 ng·h/mL | 18700 nM | 58.2 mL/min/kg | 85.9 nM | 0.1 ng/mL | < 140 nM | 7.35% | 4.15 ng/mL | 15 min | 17.5 µM (≈ 7.02 µg/mL) | 2.17 L/kg | 39% | 3.76 = | 33.6 min |  | 99.87% |  | EC50 (Schistosoma haematobium): 151 nM; CC50 [23]: 17500 nM
COc1cc(-c2c(C(C)C)nc3cnc(-c4cccc(C(F)(F)F)c4)cn23)cc2cn[nH]c12 | 490 ng·h/mL |  | 17 mL/min/kg | 527 nM | 10.5 ng/mL | 428 nM | 84.8% | 130 ng/mL | 30 min | 0.643 µM (≈ 0.29 µg/mL) | 6.81 L/kg | 68% | 5.49 = | 446 min |  | 99.95% |  | Binding ([22]; mouse): 100%; EC50 (Schistosoma haematobium): 149 nM
COc1ccc(-c2c(C3CC3)nc3cnc(-c4cccc(C(F)(F)F)c4)cn23)cc1O | 77.9 ng·h/mL |  | 108 mL/min/kg | 62.5 nM | 0.1 ng/mL | 71.5 nM | 3.64% | 1.88 ng/mL | 15 min | 1.2 µM (≈ 0.51 µg/mL) | 4.58 L/kg | 41.3% | 4.62 = | 62.4 min | 99.9319% |  |  | 
Cc1nc2cnc(-c3ccc(F)c(C(F)(F)F)c3)cn2c1-c1c(F)cc(O)cc1F | 844 ng·h/mL | 7560 nM | 10.2 mL/min/kg | 124 nM | 9.8 ng/mL | 118 nM | 88.5% | 289 ng/mL | 15 min | 1.11 µM (≈ 0.47 µg/mL) | 2.91 L/kg | 53.6% | 5.37 = | 216 min |  | 99.865% | 34.3% | Binding ([22]; mouse): 99.8779%; Binding ([20]; human): 99.9645%; EC50 (Schistosoma haematobium): 41.5 nM
